Source: PubChem BioAssay (several laboratories)
This is a sample that favours compounds with a hit; in the whole collection about 5.6% have one here.
XBP1 UPR activ = activators of adaptive XBP1 UPR arm, primary screen, cell-based, CHO-XBP1 luciferase reporter, luminescence, uHTS | IRE1-XBP1 UPR activation; percent of tunicamycin response, DMSO as zero | activation, % at 20 µM | 330,000 tested, 0.33% active | AID 463104, 2010;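 active = versus positive control, 20 µM dose yields 30% or more activation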;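 also: 100% = tunicamycin at 10 µg/mL and 0% = DMSO only wells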
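Test system: CHO-XBP1 luciferase reporter cells | Buffer or medium: Serum-containing F12 medium, 10% FBS | Schedule: 6 h compound exposure at 37 °C, 5% CO2 | Detection: Steady-Glo luciferase glow luminescence, 10 min after reagent addition | Read-out basis: Activation, % of tunicamycin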
MPTP inh = mitochondrial permeability transition pore inhibitors, primary screen, biochemical, isolated mouse mitochondria, absorbance; Ca2+ swelling absorbance, 30 min; inhibition, % at 10 µM; 360,000 tested, 1.4% active; AID 602449, 2012;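 active = inhibition of 50% or more, scaled per plate between neutral and stimulator controls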;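 also: 0% = DMSO wells given calcium and 100% = 1 mM EGTA wells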
NR3A LBD binder = binders of NR3A ligand-binding domain, primary screen, biophysical, differential scanning fluorimetry, uHTS. NR3A LBD differential scanning fluorimetry, Tm shift; 0% = protein alone, 100% = glycine-bound protein. Tm shift relative to glycine control, % at 25 µM. Glutamate receptor ionotropic, NMDA 3A (GRIN3A) ligand-binding domain. 340,000 tested, 2.5% active;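 active = melting temperature shift of at least 10% of the positive control shift, at one fixed dose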
CHOP UPR activ = activators of apoptotic CHOP UPR arm, primary screen, cell-based, CHO-CHOP luciferase reporter, luminescence, uHTS; UPR activation; percent of tunicamycin response over DMSO baseline; activation, % at 10 µM; 330,000 tested, 0.34% active;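 active = at 10 µM dose, activation of 40% or more, normalized to positive control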;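 also: 100% = tunicamycin at 10 µg/mL and 0% = DMSO alone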
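System: CHO-CHOP luciferase reporter cell line | Buffer or medium: F12 medium containing 10% fetal bovine serum | Doses: One dose, 10 µM in 0.5% DMSO | Times: 6 h compound exposure at 37 °C after overnight seeding | Signal: Luciferase luminescence | Read-out: % activation vs tunicamycin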
aDG glyco up = activators of alpha-DG glycosylation, primary screen, uHTS, Pro5-aDG cells, AlphaScreen. alpha-DG glycosylation AlphaScreen (IIH6); 0% Pro5, 100% B10-LARGE cell signal. activation, % at 10 µM. 360,000 tested, 0.22% active. AID 624168, 2012;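 active = activation of at least 8% versus controls, or a plate z-score of at least 8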;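 also: Pro5 are CHO cells carrying HIG-tagged alpha-DG that lacks glycosylation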
CHOP inh = inhibitors of CHOP promoter induction, primary screen, cell-based, unfolded protein response, luciferase reporter. AID 2732, 2010. 220,000 tested, 3.8% active. inhibition, % at 10 µM. CHO-K1 CHOP-promoter luciferase, tunicamycin-induced, 15-18 h;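 active = compounds that reduced the stress-induced luciferase reporter signal by more than about 70% of percent inhibition, limit read from the data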;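 also: 0% = tunicamycin plus vehicle and 100% = wells without tunicamycin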
* hit, by the source's call; . = not tested or not shown.

SMILES	XBP1 UPR activ	MPTP inh	NR3A LBD binder	CHOP UPR activ	aDG glyco up	CHOP inh
COC(=O)C(CCSC)NC(=O)CNS(=O)(=O)c1ccc(Br)cc1 (centres undefined)	1	-1	2	1	0	80*
O=C(COc1ccc(C(=O)Nc2ccc(Cl)cc2)cc1)NCc1ccccc1	-1	0	-14	0	0	77*
CC1(C)CC(c2nc(-c3ccccc3)cs2)CCS1 (centres undefined)	-1	3	10*	2	0	46
Oc1ccc(-c2cn3c(n2)SCC3)cc1	-2	1	37*	-2	0	13
CNc1ccccc(-c2ccc3ccccc3n2)c1=O	0	8	-6	2	0	-73
CCc1sc(C(=O)Nc2cc(Cl)ccc2N2CCCCC2)cc1C	-2	45	1	-1	0	-16
COc1cc2c(cc1NC(=O)C(C)Sc1ccc(NC(C)=O)cc1)oc1ccccc12 (centres undefined)	3	7	16*	9	1	11
O=C(NC(=S)NNC(=O)c1cc2ccccc2cc1O)c1ccco1	2	2	11*	2	0	24
CCOC(=O)c1cc(-c2ccccc2)n(CC(=O)Nc2ccc(OCC)cc2)c1C	-1	5	2	-1	0	80*
Nc1nnc(SCC(=O)Nc2cccc(S(=O)(=O)N3CCOCC3)c2)s1	-1	-3	-2	-1	0	.
CN(C)CCN=Cc1c(O)n(-c2ccc(S(=O)(=O)N3CCOCC3)cc2)c(=O)c2ccccc12	0	-1	14*	2	0	.
Cc1ccc(S(=O)(=O)c2ccc(Cl)cc2)cc1S(=O)(=O)N(C)CC(=O)O	-1	-2	0	-1	0	11
O=C(Nc1ccc([N+](=O)[O-])cc1)N1CCc2ccccc2C1	3	0	-2	0	0	.
C=CCOc1ccc(/C=C2/C(=N)N3N=C(CC(=O)N4CCCC4)SC3=NC2=O)cc1OC	-4	-1	0	3	0	.
COc1cc(OC)c2c(-c3ccccc3)cc(=O)oc2c1C(CCN1CCCC(C)C1)c1ccc2c(c1)OCO2 (centres undefined)	10	2	-4	9	-1	-62
c1ccc(Cn2nnnc2C(c2cccs2)N2CCCCCC2)cc1 (centres undefined)	-1	3	4	-1	0	61
O=C(/C=C/c1ccc(Cl)cc1)NC(=S)Nc1ccc(NC(=O)c2ccco2)cc1	.	1	34*	.	0	-13
CSCCC1NC(=O)N(CC(=O)Nc2ccc3c(c2)OCCO3)C1=O (centres undefined)	1	-1	0	1	1	.
Cn1c(Oc2ccc(Cl)cc2)c(C=O)c2ccccc21	-7	1	15*	-3	0	63
COc1cc(S(=O)(=O)Nc2ccccc2C(=O)N2CCCCC2)ccc1NC(C)=O	-3	-1	0	1	0	.
COc1ccc(C(=O)Nc2nnc(-c3cccs3)s2)cc1	-6	-3	2	-6	0	70*
O=C(O)COc1ccc(/C=C/c2nc(-c3ccccc3O)n[nH]2)cc1	-2	1	-8	-1	0	.
COc1cccc(CC(=O)OCC(=O)NC(Cc2ccccc2)C(C)=O)c1 (centres undefined)	1	-1	-2	-1	0	.
O=[N+]([O-])c1cccc2ccc(/C=C/c3cccc(Br)c3)nc12	4	0	23*	5	0	9
CN1C/C(=C/c2cccnc2)C(=O)/C(=C/c2cccnc2)C1	.	-4	20*	.	0	81*
Cc1ccc(C(C(=O)NC2CCCC2)N(Cc2ccccc2)C(=O)c2csnn2)o1 (centres undefined)	-3	1	1	-2	0	.
CCNC(=S)N(Cc1ccc(OC)cc1)C1CC(=O)N(c2ccc(OCC)cc2)C1=O (centres undefined)	-3	-3	18*	-2	0	73*
O=C(Nc1ccn(CCCN2CCN(c3ccccn3)CC2)c(=O)n1)OCc1ccccc1	.	0	0	.	1	.
Cc1ccccc1CSc1nc2n(n1)C(c1cccs1)C1=C(CCCC1=O)N2 (centres undefined)	1	-1	-10	-1	1	78*
C=C(C)COc1ccc(-c2ncncc2Oc2ccc(OC)cc2)c(O)c1	-2	-2	21*	1	0	34
